Results: ChEMBL document CHEMBL3399918, “In vitro radical scavenging and cytotoxic activities of novel hybrid selenocarbamates” (Bioorg Med Chem, 2015)
Active and inactive are the calls of the source. The calls are words filed in the database; no cut-off is given here.

Experiments:
CCRF-CEM = test: Cytotoxicity against human CCRF-CEM cells after 72 hrs by MTT assay; type: functional
How it was run: (§1)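 CCRF-CEM, HT-29, PC-3 and HTB-54 cells grown in RPMI 1640 with 10% foetal calf serum, 2 mM L-glutamine, penicillin/streptomycin, 10 mM HEPES (pH 7.4). Five concentrations, 0.01–100 μM, 72 h at 37 °C, 5% CO2; MTT read-out. GI50, TGI and LC50 versus untreated controls; at least 3 independent experiments in quadruplicate.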

MCF7 = test: Cytotoxicity against human MCF7 cells after 72 hrs by MTT assay; type: functional; details: MCF7, 72 h; for CC50: read-out: LC50 (the source's name)
How it was run: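 MCF-7 cells grown in EMEM with 10% foetal calf serum, 2 mM L-glutamine, 100 units/mL penicillin, 100 µg/mL streptomycin. Exposed to five concentrations between 0.01 and 100 μM for 72 h, 37 °C, humidified 5% CO2; MTT read-out. GI50, TGI, LC50 relative to untreated controls; ≥3 independent experiments in quadruplicate.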

HT-29 = test: Cytotoxicity against human HT-29 cells after 72 hrs by MTT assay; type: functional; details: HT-29, 72 h; how it was run: as §1
[1] = Cytotoxicity against human HTB-54 cells after 72 hrs by MTT assay; type: functional; details: HTB-54, 72 h; for CC50: read-out: LC50 (the source's name); how it was run: as §1
[2] = Antioxidant activity assessed as DPPH radical scavenging activity at 0.5 mg/ml after 180 mins; type: physicochemical; details: 3 h
How it was run: (§2)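 Compounds in absolute ethanol, serially diluted from 1 mg/mL, mixed 1:1 with […] in ethanol. Final range 0.016–0.5 mg/mL, 6 concentrations. Incubated at 37 °C in the dark, with decolourisation followed at 517 nm at several time intervals. % scavenged = (A vehicle control − A sample)/A control × 100. Quadruplicate; mean ± SD.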

[3] = Antioxidant activity assessed as ABTS radical scavenging activity by measuring Trolox equivalent antioxidant capacity after 6 mins; type: physicochemical; details: 0.1 h
How it was run: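 ABTS dissolved in deionized water at 1 mg/mL, oxidised to radical cation with potassium persulfate (2.45 mM final), kept overnight at room temperature in dark, then diluted with 50% ethanol to A741 = 0.700 ± 0.02. Compound (1 mg/mL ethanol stock) added 1:10 (0.1 mg/mL); A741 decrease read after 6 min against 50% ethanol blank. Trolox positive control; quadruplicate; TEAC from calibration curve.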

[4] = Antioxidant activity assessed as ABTS radical scavenging activity at 0.1 mg/ml after 6 mins; type: physicochemical; details: 0.1 h
How it was run: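 Diluted with 50% ethanol to A741 0.700 ± 0.02. A741 decrease read after 6 min against a 50% ethanol blank. % scavenged relative to a vehicle-plus-radical control. Quadruplicate.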

[5] = Cytotoxicity against human BEAS2B cells after 72 hrs by MTT assay; type: cell-based, BEAS-2B; details: for GI50 at 72 h: BEAS2B cells; for LC50 / TGI: beas-2b, 72 h
How it was run: (§3)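 Non-malignant lines: 184B5 (normal breast) in Hams F-12/DMEM (50:50) with published supplements; BEAS-2B (bronchial epithelium) in Hams F-12/DMEM (50:50) with 10% foetal calf serum, 2 mM L-glutamine, penicillin/streptomycin. Compounds at five concentrations, 0.01–100 μM, 72 h, 37 °C, 5% CO2; MTT read-out. GI50, TGI, LC50 relative to untreated controls; ≥3 independent experiments in quadruplicate.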

[6] = Cytotoxicity against human 184B5 cells after 72 hrs by MTT assay; type: cell-based; details: for GI50 at 72 h: 184B5 cells; for LC50 / TGI: 184b5, 72 h; how it was run: as §3
[7] = Cytotoxicity against human PC3 cells after 72 hrs by MTT assay; type: functional; details: PC-3, 72 h; how it was run: as §1
[8] = Glutathione peroxidase-like activity assessed as reduction in H2O2 reduction by tiophenol based UV absorption spectrometry
How it was run: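 Iwaoka–Tomoda thiophenol method. Compound in ethanol at 0.1 mg/mL, mixed in equal volumes with 2 mM PhSH in ethanol and 5 mM H2O2 in ethanol (stock concentrations). Data collected every 5 s. Negative control contained compound, vehicle and PhSH without H2O2. Triplicate; mean ± SD.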

[9] = Antioxidant activity assessed as DPPH radical scavenging activity at 0.25 mg/ml; type: physicochemical; details: TDE = time-dependent effect; how it was run: as §2
[10] = Glutathione peroxidase-like activity assessed as reduction in H2O2 reduction at 0.033 mg/ml by tiophenol based UV absorption spectrometry
How it was run: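 Iwaoka–Tomoda method: compound in ethanol (0.1 mg/mL stock) mixed in equal volumes with 2 mM PhSH and 5 mM H2O2 (both ethanol stocks), thiophenol-driven catalytic H2O2 reduction. Data collected every 5 s. Negative control without H2O2 (compound, vehicle, PhSH). Triplicate.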

SMILES	GI50 (CCRF-CEM)	LC50 (CCRF-CEM)	TGI (CCRF-CEM)	GI50 (MCF7)	TGI (MCF7)	CC50 (MCF7)	GI50 (HT-29)	LC50 (HT-29)	TGI (HT-29)	GI50 [1]	TGI [1]	CC50 [1]	inhibition (INH) [2]	inhibition (INH) [4]	GI50 at 72 h [5]	LC50 [5]	TGI [5]	GI50 at 72 h [6]	LC50 [6]	TGI [6]	further results
C=CCOC(=O)Nc1ccc([Se][Se]c2ccc(NC(=O)OCC=C)cc2)cc1	4.6 µM	46.9 µM	8.7 µM	20.8 µM	47.2 µM	73.6 µM	25.9 µM	79.5 µM	52.7 µM	29.8 µM	56.6 µM	83.3 µM	30%	10.9%	14.3 µM	71.4 µM	42.9 µM	6.4 µM	60.4 µM	21.5 µM	Activity [3]: 5.5 µg/µL; GI50 [7]: 25 µM; LC50 (concentration causing 50% net cell kill) [7]: 74.7 µM; TGI [7]: 49.9 µM
CCCCOC(=O)Nc1ccc([Se][Se]c2ccc(NC(=O)OCCCC)cc2)cc1	16.7 µM	72.3 µM	44.5 µM	17.3 µM	46.3 µM	75.2 µM	27.6 µM	82.4 µM	55 µM	35.2 µM	57.3 µM	79.4 µM	36.1%	7.3%	24.2 µM	75 µM	49.6 µM	7.2 µM	63.1 µM	26 µM	Activity [3]: 2.67 µg/µL; GI50 [7]: 28.6 µM; LC50 (concentration causing 50% net cell kill) [7]: 76.4 µM; TGI [7]: 52.5 µM
CC(C)COC(=O)Nc1ccc([Se][Se]c2ccc(NC(=O)OCC(C)C)cc2)cc1	9.8 µM	70.2 µM	39.8 µM	19 µM	49.7 µM	80.5 µM	19.9 µM	77.4 µM	48.6 µM	29 µM	52.9 µM	76.9 µM	66.5%	29.6%	13.1 µM	72.4 µM	42.7 µM	5.5 µM	56.6 µM	10.5 µM	Activity [8]: inactive; Activity [3]: 20 µg/µL; inhibition (INH) [9]: tde; GI50 [7]: 24.2 µM; LC50 (concentration causing 50% net cell kill) [7]: 73.7 µM; TGI [7]: 48.9 µM
CCOC(=O)Nc1ccc([Se]C#N)cc1	9.8 µM	68.8 µM	39.1 µM	8.9 µM	36.7 µM	67.8 µM	9.3 µM	66.6 µM	38 µM	24.9 µM	49.3 µM	72.7 µM	37%	26.3%	21.7 µM	72.2 µM	46.9 µM	5.5 µM	59 µM	18.6 µM	Activity [3]: 17.4 µg/µL; GI50 [7]: 9.9 µM; LC50 (concentration causing 50% net cell kill) [7]: 68.4 µM; TGI [7]: 39.2 µM; Activity [10]: Active
COc1ccc(OC(=O)Nc2ccc([Se][Se]c3ccc(NC(=O)Oc4ccc(OC)cc4)cc3)cc2)cc1	5.3 µM	63.1 µM	25.8 µM	9.7 µM	42.8 µM	76.8 µM	13 µM	79.2 µM	46.1 µM	18 µM	46.3 µM	74.5 µM	> 50%	> 25%	0.6 µM	62.3 µM	19.9 µM	3.4 µM	43.5 µM	8.1 µM	Activity [8]: inactive; GI50 [7]: 4.4 µM; LC50 (concentration causing 50% net cell kill) [7]: 64.6 µM; TGI [7]: 28.2 µM
CCCCOC(=O)Nc1ccc([Se]C#N)cc1	6.5 µM	63.5 µM	27.9 µM	6.6 µM	20.2 µM	59.7 µM	8.1 µM	63.7 µM	31.3 µM	17.2 µM	43.4 µM	69.5 µM	6.6%	12.6%	5 µM	54.5 µM	12.2 µM	5.3 µM	56.8 µM	14.5 µM	Activity [3]: 6.77 µg/µL; GI50 [7]: 12.4 µM; LC50 (concentration causing 50% net cell kill) [7]: 69.3 µM; TGI [7]: 40.8 µM
N#C[Se]c1ccc(NC(=O)Oc2ccccc2)cc1	22.9 µM	73.2 µM	48 µM	4 µM	35.9 µM	67.8 µM	11.7 µM	71.7 µM	41.7 µM	26.2 µM	50.2 µM	74.4 µM	19.3%	> 25%	8.9 µM	69.3 µM	38.2 µM	0.4 µM	61.2 µM	22.7 µM	Activity [3]: 29 µg/µL; GI50 [7]: 9.1 µM; LC50 (concentration causing 50% net cell kill) [7]: 68 µM; TGI [7]: 37.5 µM
CCCOC(=O)Nc1ccc([Se][Se]c2ccc(NC(=O)OCCC)cc2)cc1	4.3 µM	49.1 µM	8.8 µM	31.7 µM	55.8 µM	80 µM	18.3 µM	76.1 µM	47.2 µM	48.5 µM	68.4 µM	88.3 µM	52.4%	22.5%	14.4 µM	72.2 µM	43.3 µM	7.2 µM	62 µM	24.5 µM	Activity [3]: 14.5 µg/µL; GI50 [7]: 18.4 µM; LC50 (concentration causing 50% net cell kill) [7]: 71.5 µM; TGI [7]: 45 µM
